Laboratory results from ChEMBL document CHEMBL1938254, “Semisynthetic neoboutomellerone derivatives as ubiquitin-proteasome pathway inhibitors” (Bioorg Med Chem, 2012).

Assays:
Type in all cases: cell-based
DLD-1 [1] = assay: Inhibition of 20S proteasome in human DLD1 cells transfected with 4Ub-Luc gene assessed as bioluminescence induction factor at 5 uM after 8 hrs by luciferase reporter gene assay relative to epoxomicin
Summary of the method: (§1)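 Stably transfected DLD-1 cells expressing 4Ub-Luc reporter, cultured in MEM with 5% heat-inactivated serum. Seeded at 10⁴ cells/well and treated with compound or solvent for 8 h. Luciferase activity in lysates read by luminometer. Induction factor = signal of treated over untreated cells, normalised to epoxomicin at 10^-7 M run in parallel (set to 100). IF ≥10 counted active.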

[2] = Inhibition of peptide-glutamyl-peptide-hydrolyzing activity of 20S proteasome in human DLD1 cells transfected with 4Ub-Luc gene using Z-Leu-Leu-Glu-AMC as substrate after 6 hrs by spectrofluorometric analysis; conditions: dld-1
Summary of the method: (§2)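 DLD-1 4Ub-Luc cells seeded at 10⁴ cells/well, exposed to compound or solvent for 6 h, then 30 min in reaction buffer (30 mM Tris–HCl pH 7.5, 1 mM ATP). Chymotrypsin-like and PGPH activities read with specific fluorogenic substrates.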

[3] = Inhibition of chymotrypsin-like activity of 20S proteasome in human DLD1 cells transfected with 4Ub-Luc gene using Succinyl-Leu-Leu-Val-Tyr-AMC as substrate after 6 hrs by spectrofluorometric analysis; conditions: dld-1; summary of the method: as §2
DLD-1 [4] = assay: Inhibition of 20S proteasome in human DLD1 cells transfected with 4Ub-Luc gene assessed as bioluminescence induction factor at 1 uM after 8 hrs by luciferase reporter gene assay relative to epoxomicin; summary of the method: as §1
DLD-1 [5] = assay: Inhibition of 20S proteasome activity in human DLD1 cells transfected with 4Ub-Luc gene assessed as bioluminescence induction factor at 10 uM after 8 hrs by luciferase reporter gene assay relative to epoxomicin; summary of the method: as §1

Compound | fold change (FC) (DLD-1 [1]) | IC50 [2] | IC50 [3] | fold change (FC) (DLD-1 [4]) | fold change (FC) (DLD-1 [5])
C=C(C(=O)[C@H](O)[C@@H](C)[C@H]1[C@@H](OC(C)=O)C[C@@]2(C)[C@@H]3C[C@@H](O)[C@H]4[C@H](C)C(=O)C=C[C@@]45C[C@@]35CC[C@]12C)[C@@H](C)CO | 35 | > 1000 µM | > 1000 µM | 1.1 | 
C=C(C(=O)[C@H](O)[C@@H](C)[C@H]1[C@@H](OC(C)=O)C[C@@]2(C)[C@@H]3CC[C@H]4[C@H](C)C(=O)C=C[C@@]45C[C@@]35CC[C@]12C)[C@@H](C)COC(=O)CN(C)C [listing 1 of 2 here] |  | 23 µM | 19 µM |  | 
C=C(C(=O)[C@H](OC(C)=O)[C@@H](C)[C@H]1[C@@H](OC(C)=O)C[C@@]2(C)[C@@H]3CC[C@H]4[C@H](C)C(=O)C=C[C@@]45C[C@@]35CC[C@]12C)[C@@H](C)CO[C@@]1(C)O[C@@H]2O[C@@H](COC(C)=O)[C@H](OC(C)=O)[C@@H](OC(C)=O)[C@@H]2O1 | 59 |  |  | 2 | 48
CC(=O)O[C@H]1C[C@@]2(C)[C@@H]3CC[C@H]4[C@H](C)/C(=N/OCc5ccccc5)C=C[C@@]45C[C@@]35CC[C@]2(C)[C@H]1[C@H](C)[C@@H](OC(C)=O)C(=O)C(CNOCc1ccccc1)[C@@H](C)CO (stereo not given in full) | 0.9 |  |  | 0.9 | 0.9
C=C(C(=O)[C@H](OC(C)=O)[C@@H](C)[C@H]1[C@@H](OC(C)=O)C[C@@]2(C)[C@@H]3CC[C@H]4[C@H](C)C(=O)C=C[C@@]45C[C@@]35CC[C@]12C)[C@@H](C)COC(=O)CP(=O)(O)O | 1.1 |  |  | 1.1 | 1.4
C=C(C(=O)[C@H](OC(C)=O)[C@@H](C)[C@H]1[C@@H](OC(C)=O)C[C@@]2(C)[C@@H]3CC[C@H]4[C@H](C)C(=O)CC[C@@]45C[C@@]35CC[C@]12C)[C@@H](C)CO | 45 | 13 µM | 17 µM | 0.9 | 48
C=C(C(=O)[C@H](OC(C)=O)[C@@H](C)[C@H]1[C@@H](OC(C)=O)C[C@@]2(C)[C@@H]3CC[C@H]4[C@H](C)/C(=N/OCc5ccccc5)C=C[C@@]45C[C@@]35CC[C@]12C)[C@@H](C)CO | 12 | 11 µM | 10 µM | 0.8 | 5.6
C=C(C(=O)[C@H](O)[C@@H](C)[C@H]1[C@@H](OC(C)=O)C[C@@]2(C)[C@@H]3CC[C@H]4[C@H](C)C(=O)C=C[C@@]45C[C@@]35CC[C@]12C)[C@@H](C)COS(=O)(=O)O | 0.8 |  |  | 0.9 | 0.9
C=C(C(=O)[C@H](OC(C)=O)[C@@H](C)[C@H]1[C@@H](OC(C)=O)C[C@@]2(C)[C@@H]3CC[C@H]4[C@H](C)C(=O)C=C[C@@]45C[C@@]35CC[C@]12C)[C@@H](C)COC(=O)CCl | 52 | > 1000 µM | > 1000 µM | 12 | 19
C=C(C(=O)[C@H](OC(C)=O)[C@@H](C)[C@H]1[C@@H](OC(C)=O)C[C@@]2(C)[C@@H]3CC[C@H]4[C@H](C)C(=O)C=C[C@@]45C[C@@]35CC[C@]12C)C(C)C | 74 | > 1000 µM | > 1000 µM | 7.2 | 19
C=C(C(=O)[C@H](OC(C)=O)[C@@H](C)[C@H]1[C@@H](OC(C)=O)C[C@@]2(C)[C@@H]3CC[C@H]4[C@H](C)C(=O)C=C[C@@]45C[C@@]35CC[C@]12C)[C@@H](C)COC(=O)CNC(=O)OC(C)(C)C | 43 | > 1000 µM | 92 µM | 14 | 10
C=C(C(=O)[C@H](OC(C)=O)[C@@H](C)[C@H]1[C@@H](OC(C)=O)C[C@@]2(C)[C@@H]3CC[C@H]4[C@H](C)C(=O)C=C[C@@]45C[C@@]35CC[C@]12C)[C@@H](C)COS(=O)(=O)O | 1.4 |  |  | 1.4 | 1.6
CONCC(C(=O)[C@H](OC(C)=O)[C@@H](C)[C@H]1[C@@H](OC(C)=O)C[C@@]2(C)[C@@H]3CC[C@H]4[C@H](C)C(=O)C=C[C@@]45C[C@@]35CC[C@]12C)[C@@H](C)CO (stereo not given in full) | 1.2 |  |  | 1.1 | 4.9
C=C(C(=O)[C@H](OC(C)=O)[C@@H](C)[C@H]1[C@@H](OC(C)=O)C[C@@]2(C)[C@@H]3CC[C@H]4[C@H](C)C(=O)C(O)C(O)[C@@]45C[C@@]35CC[C@]12C)[C@@H](C)COCC(O)CO (stereo not given in full) | 32 |  |  | 1.1 | 48
C=C(C(=O)[C@H](O)[C@@H](C)[C@H]1[C@@H](OC(C)=O)C[C@@]2(C)[C@@H]3CC[C@H]4[C@H](C)C(=O)C=C[C@@]45C[C@@]35CC[C@]12C)[C@@H](C)COC(=O)N1CCN(C)CC1 |  | 12 µM | 12 µM |  | 
C=C(C(=O)[C@H](OC(C)=O)[C@@H](C)[C@H]1[C@@H](OC(C)=O)C[C@@]2(C)[C@@H]3CC[C@H]4[C@H](C)C(=O)C=C[C@@]45C[C@@]35CC[C@]12C)[C@@H](C)COC(=O)CN | 76 |  |  | 1.4 | 56
C=C(C(=O)[C@H](OC(C)=O)[C@@H](C)[C@H]1[C@@H](OC(C)=O)C[C@@]2(C)[C@@H]3C[C@@H](O)[C@H]4[C@H](C)C(=O)C=C[C@@]45C[C@@]35CC[C@]12C)[C@@H](C)CO | 31 | > 1000 µM | > 1000 µM | 5.1 | 
C=C(C(=O)[C@H](O)[C@@H](C)[C@H]1[C@@H](OC(C)=O)C[C@@]2(C)[C@@H]3CC[C@H]4[C@H](C)C(=O)C=C[C@@]45C[C@@]35CC[C@]12C)[C@@H](C)COC(=O)CN(C)C [listing 2 of 2 here] |  | 22 µM | 17 µM |  | 
C=C(C(=O)[C@H](OC(C)=O)[C@@H](C)[C@H]1[C@@H](OC(C)=O)C[C@@]2(C)[C@@H]3CC[C@H]4[C@H](C)C(=O)C=C[C@@]45C[C@@]35CC[C@]12C)[C@H](C)CO | 51 |  |  | 1.1 | 88
C=C(C(=O)[C@H](OC(C)=O)[C@@H](C)[C@H]1[C@@H](OC(C)=O)C[C@@]2(C)[C@@H]3CC[C@H]4[C@H](C)C(=O)C[C@H](O)[C@@]45C[C@@]35CC[C@]12C)[C@@H](C)CO | 11 |  |  | 1.6 | 74
CC(=O)O[C@H]1C[C@@]2(C)[C@@H]3CC[C@H]4[C@H](C)C(=O)C=C[C@@]45C[C@@]35CC[C@]2(C)[C@H]1[C@H](C)C=O | 1.3 |  |  |  | 3
C=C(C(=O)[C@H](OC(=O)CCC(=O)O)[C@@H](C)[C@H]1[C@@H](OC(C)=O)C[C@@]2(C)[C@@H]3CC[C@H]4[C@H](C)C(=O)C=C[C@@]45C[C@@]35CC[C@]12C)[C@@H](C)COC(=O)CCC(=O)O | 1.1 |  |  | 1.2 | 1.2
C=C(C(=O)[C@H](OC(C)=O)[C@@H](C)[C@H]1[C@@H](OC(C)=O)C[C@@]2(C)[C@@H]3CC[C@H]4[C@H](C)C(=O)C=C[C@@]45C[C@@]35CC[C@]12C)[C@@H](C)C=O | 70 |  |  | 1 | 31
C=C(C(=O)[C@H](OC(C)=O)[C@@H](C)[C@H]1[C@@H](OC(C)=O)C[C@@]2(C)[C@@H]3CC[C@H]4[C@H](C)C(=O)C=C[C@@]45C[C@@]35CC[C@]12C)[C@@H](C)COC(=O)CNCCCNCCCCNCCCN | 1.4 |  |  | 1.1 | 11
C=C(C(=O)[C@H](OC(C)=O)[C@@H](C)[C@H]1[C@@H](OC(C)=O)C[C@@]2(C)[C@@H]3CC[C@H]4[C@H](C)C(=O)C=C[C@@]45C[C@@]35CC[C@]12C)[C@@H](C)C(=O)O | 1.4 |  |  | 1 | 16
C=C(C(=O)[C@H](OC(C)=O)[C@@H](C)[C@H]1[C@@H](OC(C)=O)C[C@@]2(C)[C@@H]3CC[C@H]4[C@H](C)C(=O)C=C[C@@]45C[C@@]35CC[C@]12CO)[C@@H](C)CO | 12 |  |  | 1.2 | 1.1
C=C(C(=O)[C@H](O)[C@@H](C)[C@H]1[C@@H](OC(C)=O)C[C@@]2(C)[C@@H]3CC[C@H]4[C@H](C)C(=O)CC[C@@]45C[C@@]35CC[C@]12C)[C@@H](C)CO | 10 |  |  | 1.2 | 77
CO/N=C1/C=C[C@]23C[C@]24CC[C@]2(C)[C@@H]([C@H](C)[C@@H](OC(C)=O)C(=O)C(CNOC)[C@@H](C)CO)[C@@H](OC(C)=O)C[C@@]2(C)[C@@H]4CC[C@H]3[C@@H]1C (stereo not given in full) | 0.7 |  |  | 1 | 0.6
C=C(C(=O)[C@H](OC(C)=O)[C@@H](C)[C@H]1[C@@H](OC(C)=O)C[C@@]2(C)[C@@H]3CC[C@H]4[C@H](C)C(=O)C=C[C@@]45C[C@@]35CC[C@]12C)[C@@H](C)CN1C(=O)CN(CCCN(CCCCN(CCCNC(=O)OC(C)(C)C)C(=O)OC(C)(C)C)C(=O)OC(C)(C)C)C1=O | 30 |  |  | 1 | 37
